Assay [1] deals with 3',5'-cyclic-AMP phosphodiesterase 4B (Homo sapiens) (UniProt Q07343). Kind of assay: Inhibition of PDE4B expressed in Sf9 cells using cAMP as substrate at 30 uM preincubated for 15 mins prior substrate addition measured after 1 hr by luminescence-based spectrophotometry. A digest of the protocol:
(§1)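 10 ng PDE4B enzyme (isolated from Sf9 cells) was preincubated 15 min with compound or DMSO vehicle, then incubated 1 h with 5 µM cAMP using a PDElight HTS cAMP phosphodiesterase kit. The reaction was stopped, then developed with detection reagent for 10 min in the dark. Luminescence (RLU) was read, and % inhibition was calculated as (RLU vehicle − RLU inhibitor)/RLU vehicle × 100.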

The target is the same in assay [2]. Kind of assay: Inhibition of PDE4B expressed in Sf9 cells using cAMP as substrate preincubated for 15 mins prior substrate addition measured after 1 hr by luminescence-based spectrophotometry. An outline of the steps: as §1
The nature of assay [3]: Ratio of inhibition of PDE4B over inhibition of PDE4D2.
Assay [4] concerns the target 3',5'-cyclic-AMP phosphodiesterase 4D (Homo sapiens) (UniProt Q08499). As to the kind of experiment: Inhibition of PDE4D2 using cAMP as substrate at 30 uM preincubated for 15 mins prior substrate addition measured after 1 hr by luminescence-based spectrophotometry.

This passage reports inhibition and Ratio results from ChEMBL document CHEMBL2010705, “Design and synthesis of 4-alkynyl pyrazoles as inhibitors of PDE4: a practical access via Pd/C-Cu catalysis” (Bioorg Med Chem Lett, 2012).

Structures are written as SMILES. Active and inactive are the calls of the source. The calls are words filed in the database; no cut-off is given here.

3',5'-cyclic-AMP phosphodiesterase 4B (Homo sapiens), sequence (Q07343 whole entry): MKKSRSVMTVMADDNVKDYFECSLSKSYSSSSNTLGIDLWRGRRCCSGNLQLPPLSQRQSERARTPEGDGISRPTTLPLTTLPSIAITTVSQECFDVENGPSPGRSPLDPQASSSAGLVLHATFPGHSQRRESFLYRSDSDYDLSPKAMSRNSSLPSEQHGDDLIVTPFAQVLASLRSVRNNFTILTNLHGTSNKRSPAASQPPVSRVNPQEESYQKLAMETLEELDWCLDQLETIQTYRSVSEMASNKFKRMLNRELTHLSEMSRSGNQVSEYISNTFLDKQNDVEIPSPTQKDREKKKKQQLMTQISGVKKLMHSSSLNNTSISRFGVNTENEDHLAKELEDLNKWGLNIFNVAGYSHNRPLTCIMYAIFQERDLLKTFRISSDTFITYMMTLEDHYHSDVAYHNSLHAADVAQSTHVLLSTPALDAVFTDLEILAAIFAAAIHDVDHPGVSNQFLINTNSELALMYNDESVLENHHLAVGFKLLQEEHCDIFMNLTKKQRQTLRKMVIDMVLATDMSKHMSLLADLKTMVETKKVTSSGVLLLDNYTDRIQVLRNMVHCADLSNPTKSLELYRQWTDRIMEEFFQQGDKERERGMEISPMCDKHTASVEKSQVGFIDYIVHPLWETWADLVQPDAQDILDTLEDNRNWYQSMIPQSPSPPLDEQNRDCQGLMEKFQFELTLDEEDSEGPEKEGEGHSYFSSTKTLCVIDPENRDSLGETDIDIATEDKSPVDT
3',5'-cyclic-AMP phosphodiesterase 4D (Homo sapiens), sequence (Q08499 whole entry): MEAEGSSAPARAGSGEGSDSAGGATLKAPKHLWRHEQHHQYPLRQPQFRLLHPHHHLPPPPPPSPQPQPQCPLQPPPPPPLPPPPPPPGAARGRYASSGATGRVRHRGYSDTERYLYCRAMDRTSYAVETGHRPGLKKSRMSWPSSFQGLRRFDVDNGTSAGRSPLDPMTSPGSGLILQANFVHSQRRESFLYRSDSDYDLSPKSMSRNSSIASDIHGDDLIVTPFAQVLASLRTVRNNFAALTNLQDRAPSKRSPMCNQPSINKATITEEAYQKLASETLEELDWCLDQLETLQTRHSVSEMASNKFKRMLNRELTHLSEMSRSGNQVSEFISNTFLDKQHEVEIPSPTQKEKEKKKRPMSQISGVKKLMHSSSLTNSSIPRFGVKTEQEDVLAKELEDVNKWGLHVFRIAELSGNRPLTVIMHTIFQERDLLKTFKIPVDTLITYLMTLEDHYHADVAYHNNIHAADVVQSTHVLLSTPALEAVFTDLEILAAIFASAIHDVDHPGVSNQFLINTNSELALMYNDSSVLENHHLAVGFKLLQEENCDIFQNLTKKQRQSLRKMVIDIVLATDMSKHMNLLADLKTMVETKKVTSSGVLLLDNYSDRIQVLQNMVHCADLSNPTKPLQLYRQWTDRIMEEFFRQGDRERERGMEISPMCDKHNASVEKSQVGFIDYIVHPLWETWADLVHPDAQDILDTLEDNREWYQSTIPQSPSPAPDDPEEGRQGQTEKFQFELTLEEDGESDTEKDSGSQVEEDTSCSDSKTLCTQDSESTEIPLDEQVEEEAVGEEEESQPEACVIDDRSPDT

In general, inhibition refers to the percentage by which the read-out fell short of the control. `CCOC(=O)c1nn(C)c(-c2cccc(Cl)c2)c1C#CC(C)(C)O` had an inhibition in assay [1] of 67.3%.

Take `CCOC(=O)c1n[nH]c(-c2cccc(Cl)c2)c1C#CCO`: the inhibition in assay [1] was found to be 68.1%. As to `Cc1c(C#Cc2ccccc2)cnn1C`, the inhibition entry in assay [2] is “Active”.

In assay [1], `CCOC(=O)c1n[nH]c(-c2cccc(Cl)c2)c1C#CC1(O)CCCCC1` had an inhibition of 21.1%. On to `CCOC(=O)c1n[nH]c(-c2cccc(Cl)c2)c1C#CC(C)(C)O`, for which the inhibition in assay [1] turned out to be 70%; in assay [4], 20%. Moreover, the Ratio in assay [3] was found to be 2. On to `Cc1nn(C)c(C)c1C#Cc1ccccc1`, for which, in assay [2], the inhibition result was “Active”. For `CCOC(=O)c1n[nH]c(-c2cccc(Cl)c2)c1C#CCCCC#N`, the inhibition in assay [1] stood at 71.1%; in assay [4], 20%. Moreover, the Ratio in assay [3] turned out to be 2. Take `CCOC(=O)c1n[nH]c(-c2cccc(Cl)c2)c1C#Cc1ccccc1`: the inhibition in assay [1] was found to be 70%; in assay [4] it was 20%. Further, in assay [3], the Ratio is 2.

Take `CCOC(=O)c1nn(C)c(-c2cccc(Cl)c2)c1C#CCCCC#N`: the inhibition in assay [1] was 73.4%; in assay [2], “Dose-dependent effect”; in assay [4], 20%. The Ratio in assay [3] is 2. On to `CCOC(=O)c1n[nH]c(-c2cccc(Cl)c2)c1C#CCCO`, for which the inhibition in assay [1] worked out at 65.1%. `CCOC(=O)c1nn(C)c(-c2cccc(Cl)c2)c1C#CCCO`: the inhibition in assay [1] amounted to 59.2%. On to `CCOC(=O)c1nn(C)c(-c2cccc(Cl)c2)c1C#CCO`, for which the inhibition in assay [1] was determined as 69.1%.
